SMILES strings stand for the structures.

Experiment [1] has as its target T1, Sialic acid-binding Ig-like lectin 7 (Homo sapiens, UniProt Q9Y286). Description: Binding affinity to human IgG1-fused Siglec-7-Fc assessed as inhibition of Siglec-7-Fc binding to RBC preincubated for 10 mins followed by RBC addition measured after 20 mins by FACS analysis relative to sodium (4S,5R,6R)-5-acetamido-4-hydroxy-2-methoxy-6-((1R,2R)-1,2,3 trihydroxypropyl)tetrahydro-2H-pyran-2-carboxylate. A digest of the protocol: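 RBC flow-cytometry competition as above: Siglec-7-Fc 0.2 μg/mL with ligand 10 min at RT, then RBCs 20 min on ice, detected by anti-Fc-biotin/streptavidin-PE MFI. The reference ligand α-Me Neu5Ac is run in the same test. Relative inhibitory potency is calculated intra-test against it to offset inter-test variation from fresh RBCs.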
Background: In flow cytometry, cells or beads pass a laser one at a time.

Experiment [2] has as its target T1, Sialic acid-binding Ig-like lectin 7. Description: Binding affinity to human IgG1-fused Siglec-7-Fc assessed as inhibition of Siglec-7-Fc binding to RBC preincubated for 10 mins followed by RBC addition measured after 20 mins by FACS analysis. A digest of the protocol: (§1)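 Siglec-7-Fc (human IgG1 fusion), 0.2 μg/mL, premixed 10 min at RT in PBS with inhibitor dilution series. The mix is then added to pelleted freshly isolated human RBCs (0.1% suspension) for 20 min on ice. Bound Fc is detected with biotin goat anti-human Fc (10 μg/mL) and streptavidin-PE, then formaldehyde-fixed and read by flow cytometry. % inhibition is from MFI, with unstained RBCs as 100% and no inhibitor as 0%. IC50 derived.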

The target is the same in experiment [3]. Description: Binding affinity to human IgG1-fused Siglec-7-Fc measured after 2.5 hrs by ELISA. An outline of the steps:
(§2)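 Streptavidin-coated plates carry 4 μg/mL biotinylated 6′sialyl-N-acetyllactosamine-polyacrylamide and are BSA-blocked. Ligand 10-fold dilutions (1 mM to 1 × 10⁻⁵ mM, PBS) and hSiglec7-Fc precomplexed with AP anti-human IgG are added for 2.5 h at 37 °C. Plates are developed with p-nitrophenyl phosphate (pH 9.8) and read at 405 nm for IC50. 3′- and 6′-sialyllactose serve as references for relative potency.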

The target is the same in experiment [4]. As to the kind of experiment: Binding affinity to human IgG1-fused Siglec-7-Fc measured after 2.5 hrs by ELISA relative to 3'sialyllactose. A digest of the protocol: as §2
(An ELISA detects its analyte on a solid surface through an enzyme-linked reagent.)

Experiment [5] shares this target. As to the kind of experiment: Ratio of 3'sialyllactose Kd to relative inhibitory potency of test compound for human IgG1-fused Siglec-7-Fc by ELISA. An outline of the steps: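 The Kd value is extrapolated by dividing the known Kd of 3′sialyllactose by the ELISA relative inhibitory potency. The ELISA uses plate-bound 6′sialyl-LacNAc-polyacrylamide with AP-precomplexed Siglec-7-Fc, 2.5 h at 37 °C, read at 405 nm.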

The target is the same in experiment [6]. As to the kind of experiment: Binding affinity to human IgG1-fused Siglec-7-Fc. A digest of the protocol:
as §1

T1 sequence (Q9Y286 whole entry, the tested form may be a part): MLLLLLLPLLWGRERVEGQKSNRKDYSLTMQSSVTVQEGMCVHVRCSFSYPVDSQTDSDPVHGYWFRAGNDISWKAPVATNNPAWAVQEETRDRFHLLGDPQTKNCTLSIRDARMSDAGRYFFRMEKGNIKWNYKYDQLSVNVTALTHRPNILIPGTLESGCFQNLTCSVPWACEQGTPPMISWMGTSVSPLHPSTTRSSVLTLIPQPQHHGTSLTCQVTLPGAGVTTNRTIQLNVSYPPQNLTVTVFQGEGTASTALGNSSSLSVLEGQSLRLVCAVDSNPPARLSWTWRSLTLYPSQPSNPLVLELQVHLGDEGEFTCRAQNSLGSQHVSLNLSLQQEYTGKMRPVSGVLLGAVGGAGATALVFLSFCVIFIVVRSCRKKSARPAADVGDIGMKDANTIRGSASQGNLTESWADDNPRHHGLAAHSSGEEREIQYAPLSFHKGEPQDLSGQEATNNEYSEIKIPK

As to `CC(=O)N[C@H]1[C@H]([C@H](O)[C@H](O)CNS(=O)(=O)C(F)(F)F)O[C@@](OCCCn2cc(-c3ccc(-c4ccccc4)cc3)nn2)(C(=O)O)C[C@@H]1O`, the fold change (FC) in experiment [1] amounted to 0.41.

For the molecule `CCCS(=O)(=O)NC[C@@H](O)[C@@H](O)[C@@H]1O[C@@](OCCCn2cc(-c3ccc(-c4ccccc4)cc3)nn2)(C(=O)O)C[C@H](O)[C@H]1NC(C)=O`, the fold change (FC) in experiment [1] stood at 0.33.

`CCCCS(=O)(=O)NC[C@@H](O)[C@@H](O)[C@@H]1O[C@@](OCCCn2cc(-c3ccc(-c4ccccc4)cc3)nn2)(C(=O)O)C[C@H](O)[C@H]1NC(C)=O`: the fold change (FC) in experiment [1] turned out to be 0.16.

On to `COC1(C(=O)O)C[C@H](O)[C@@H](NC(C)=O)[C@H]([C@H](O)[C@H](O)CNC(=O)Cc2cccc3ccccc23)O1` (stereo not given in full), for which, in experiment [1], the fold change (FC) was under 1.5.

On to `CCCNC[C@@H](O)[C@@H](O)[C@@H]1O[C@@](OCCCn2cc(-c3ccc(-c4ccccc4)cc3)nn2)(C(=O)O)C[C@H](O)[C@H]1NC(C)=O`, for which the fold change (FC) in experiment [1] was under 0.5.

On to `COC1(C(=O)O)C[C@H](O)[C@@H](NC(C)=O)[C@H]([C@H](O)[C@H](O)CNC(=O)Nc2ccccc2)O1` (stereo not given in full), for which the fold change (FC) in experiment [1] was under 1.

On to `CC(=O)N[C@H]1[C@H]([C@H](O)[C@@H](C)O)O[C@@](OCCCn2cc(-c3ccc(-c4ccccc4)cc3)nn2)(C(=O)O)C[C@@H]1O`, for which, in experiment [1], the fold change (FC) amounted to 0.15.

Take `COC1(C(=O)O)C[C@H](O)[C@@H](NC(C)=O)[C@H]([C@H](O)[C@H](O)CNC(=O)Cc2ccc3ccccc3c2)O1` (stereo not given in full): the fold change (FC) in experiment [1] is 8.2.

Turning to `COC1(C(=O)O)C[C@H](O)[C@@H](NC(C)=O)[C@H]([C@H](O)[C@H](O)CNC(=O)Cc2ccccc2)O1` (stereo not given in full), the fold change (FC) in experiment [1] amounted to 10.

For the molecule `CC(=O)N[C@H]1[C@H]([C@H](O)[C@H](O)CNS(=O)(=O)NC(=O)OCc2ccccc2)O[C@@](OCCCn2cc(-c3ccc(-c4ccccc4)cc3)nn2)(C(=O)O)C[C@@H]1O`, the fold change (FC) in experiment [1] came out at 0.27.

With `CC(=O)N[C@H]1[C@H]([C@H](O)[C@H](O)CNS(N)(=O)=O)O[C@@](OCCCn2cc(-c3ccc(-c4ccccc4)cc3)nn2)(C(=O)O)C[C@@H]1O`, in experiment [1], the fold change (FC) is 0.45.

`COC1(C(=O)O)C[C@H](O)[C@@H](NC(C)=O)[C@H]([C@H](O)[C@H](O)CNC(=O)CC2CCCCC2)O1` (stereo not given in full): the fold change (FC) in experiment [1] was under 1.5.

Consider `CC(=O)N[C@H]1[C@H]([C@H](O)[C@H](O)CNC(=O)C(=O)Nc2ccccc2)O[C@@](OCCCn2cc(-c3ccc(-c4ccccc4)cc3)nn2)(C(=O)O)C[C@@H]1O`, for which the fold change (FC) in experiment [1] is 6.8.

For `CC(=O)NC[C@@H](O)[C@@H](O)[C@@H]1O[C@@](OCCCn2cc(-c3ccc(-c4ccccc4)cc3)nn2)(C(=O)O)C[C@H](O)[C@H]1NC(C)=O`, in experiment [1], the fold change (FC) was 0.73.

For `CC(=O)N[C@H]1[C@H]([C@H](O)[C@H](O)CNC(=O)Cc2ccccc2)O[C@@](OCCCn2cc(-c3ccc(-c4ccccc4)cc3)nn2)(C(=O)O)C[C@@H]1O`, in experiment [1], the fold change (FC) is 0.6.

Take `CC(=O)N[C@H]1[C@H]([C@H](O)[C@H](O)CN)O[C@@](OCCCn2cc(-c3ccc(-c4ccccc4)cc3)nn2)(C(=O)O)C[C@@H]1O`: in experiment [1], the fold change (FC) came to 0.24.

As for `CC(=O)N[C@H]1[C@H]([C@H](O)[C@H](O)CNC(=O)C(N)=O)O[C@@](OCCCn2cc(-c3ccc(-c4ccccc4)cc3)nn2)(C(=O)O)C[C@@H]1O`, the fold change (FC) in experiment [1] is 3.5.

`CC(=O)N[C@H]1[C@H]([C@H](O)[C@H](O)CS)O[C@@](OCCCn2cc(-c3ccc(-c4ccccc4)cc3)nn2)(C(=O)O)C[C@@H]1O`: in experiment [1], the fold change (FC) stood at 0.52.

Take `COC1(C(=O)O)C[C@H](O)[C@@H](NC(C)=O)[C@H]([C@H](O)[C@H](O)CNC(=O)c2ccccc2)O1` (stereo not given in full): in experiment [1], the fold change (FC) is under 1.5.

As to `CCS(=O)(=O)NC[C@@H](O)[C@@H](O)[C@@H]1O[C@@](OCCCn2cc(-c3ccc(-c4ccccc4)cc3)nn2)(C(=O)O)C[C@H](O)[C@H]1NC(C)=O`, the figures for the IC50 in experiment [2] and in experiment [3] were 1.6 µM and 230 µM, respectively. The fold change (FC) in experiment [1] came out at 5210; in experiment [4] it was 161. Besides, the Ratio in experiment [5] was 4.2.

On to `CC(=O)N[C@H]1[C@H]([C@H](O)[C@H](O)CO)O[C@@](OC[C@H]2O[C@@H](O[C@H]3[C@H](O)[C@@H](O)[C@H](O)O[C@@H]3CO)[C@H](O)[C@@H](O)[C@H]2O)(C(=O)O)C[C@@H]1O`, for which the half-inhibitory concentration (IC50) (commonly the concentration needed to halve the response being measured) in experiment [3] was 25600 µM. Moreover, the fold change (FC) in experiment [4] was 1.4. In addition, the Kd (as a rule, the concentration at which binding is half-saturated) in experiment [6] stood at 240 µM.

In the case of `CC(=O)N[C@H]1[C@H]([C@H](O)[C@H](O)CO)O[C@@](OCCCn2cc(-c3ccc(-c4ccccc4)cc3)nn2)(C(=O)O)C[C@@H]1O`, the IC50 in experiment [2] stood at 53 µM. Besides, in experiment [1], the fold change (FC) came to 152.

Turning to `CC(=O)N[C@H]1[C@H]([C@H](O)[C@H](O)CNS(=O)(=O)NS(N)(=O)=O)O[C@@](OCCCn2cc(-c3ccc(-c4ccccc4)cc3)nn2)(C(=O)O)C[C@@H]1O`, the fold change (FC) in experiment [1] was determined as 1.

For the molecule `CC(=O)N[C@H]1[C@H]([C@H](O)[C@H](O)CNS(=O)(=O)c2ccccc2)O[C@@](OCCCn2cc(-c3ccc(-c4ccccc4)cc3)nn2)(C(=O)O)C[C@@H]1O`, the fold change (FC) in experiment [1] was determined as 0.49.

As to `CC(=O)N[C@H]1[C@H]([C@H](O)[C@H](O)CNCc2ccccc2)O[C@@](OCCCn2cc(-c3ccc(-c4ccccc4)cc3)nn2)(C(=O)O)C[C@@H]1O`, in experiment [1], the fold change (FC) is under 0.5.

`COC1(C(=O)O)C[C@H](O)[C@@H](NC(C)=O)[C@H]([C@H](O)[C@H](O)CO)O1` (stereo not given in full): the IC50 in experiment [2] is 8070 µM.

`CC(=O)N[C@H]1[C@H]([C@H](O)[C@H](O)CNS(=O)(=O)Cc2ccccc2)O[C@@](OCCCn2cc(-c3ccc(-c4ccccc4)cc3)nn2)(C(=O)O)C[C@@H]1O`: the fold change (FC) in experiment [1] is 0.17.

For `CC(=O)N[C@H]1[C@H]([C@H](O)[C@H](O)CNS(=O)(=O)c2cccc3c(N(C)C)cccc23)O[C@@](OCCCn2cc(-c3ccc(-c4ccccc4)cc3)nn2)(C(=O)O)C[C@@H]1O`, the fold change (FC) in experiment [1] is 0.09.

Take `COC1(C(=O)O)C[C@H](O)[C@@H](NC(C)=O)[C@H]([C@H](O)[C@H](O)CNC(=O)C(=O)Nc2ccccc2)O1` (stereo not given in full): in experiment [1], the fold change (FC) came to 58.

For the molecule `CC(=O)N[C@H]1[C@H]([C@H](O)[C@H](O)CNc2c(O)c(=O)c2=O)O[C@@](OCCCn2cc(-c3ccc(-c4ccccc4)cc3)nn2)(C(=O)O)C[C@@H]1O`, in experiment [1], the fold change (FC) turned out to be 0.28.

Regarding `CC(=O)N[C@H]1[C@H]([C@H](O)[C@H](O)CNS(=O)(=O)O)O[C@@](OCCCn2cc(-c3ccc(-c4ccccc4)cc3)nn2)(C(=O)O)C[C@@H]1O`, the fold change (FC) in experiment [1] amounted to 33.

For the molecule `COC1(C(=O)O)C[C@H](O)[C@@H](NC(C)=O)[C@H]([C@H](O)[C@H](O)CNC(=O)c2ccc(-c3ccccc3)cc2)O1` (stereo not given in full), the fold change (FC) in experiment [1] is under 1.5.

On to `CC(=O)N[C@H]1[C@H]([C@H](O)[C@H](O)CO)O[C@@](O[C@H]2[C@@H](O)[C@@H](CO)O[C@@H](O[C@H]3[C@H](O)[C@@H](O)[C@H](O)O[C@@H]3CO)[C@@H]2O)(C(=O)O)C[C@@H]1O`, for which the IC50 in experiment [3] worked out at 36900 µM. Moreover, the affinity in experiment [6], expressed as Kd, was 680 µM.

In the case of `COC1(C(=O)O)C[C@H](O)[C@@H](NC(C)=O)[C@H]([C@H](O)[C@H](O)CNC(=O)CC23CC4CC(CC(C4)C2)C3)O1` (stereo not given in full), in experiment [1], the fold change (FC) was under 1.5.

For `CC(=O)N[C@H]1[C@H]([C@H](O)[C@H](O)CNC(=O)C(=O)O)O[C@@](OCCCn2cc(-c3ccc(-c4ccccc4)cc3)nn2)(C(=O)O)C[C@@H]1O`, in experiment [1], the fold change (FC) was 3.6.

For the molecule `COC1(C(=O)O)C[C@H](O)[C@@H](NC(C)=O)[C@H]([C@H](O)[C@H](O)CNC(=O)C(N)=O)O1` (stereo not given in full), the fold change (FC) in experiment [1] amounted to 4.1.

Take `COC1(C(=O)O)C[C@H](O)[C@@H](NC(C)=O)[C@H]([C@H](O)[C@H](O)CNC(=O)Cc2ccc(-c3ccccc3)cc2)O1` (stereo not given in full): the fold change (FC) in experiment [1] was 4.5.

Source of the values: ChEMBL document CHEMBL3992537, “Design, Synthesis, and Biological Evaluation of Small, High-Affinity Siglec-7 Ligands: Toward Novel Inhibitors of Cancer Immune Evasion” (J Med Chem, 2017).
